≈ marks a conversion by molar mass, not a printed value. Calls of active or inactive are those of the source. No cut-off for these calls is given here.
Experiments:
[1] = test system: MCF7; assay: Cytotoxicity against human MCF7 cells assessed as inhibition of cell growth incubated for 24 hrs by MTT assay; type: functional, cell-based; settings: MCF7, 24 h
In short: (§1)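 MTT assay with 24 h exposure of cells to the samples. IC50 is the concentration giving 50% growth inhibition, reported as mean ± S.D. of three independent experiments.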

[2] = test system: Staphylococcus aureus; assay: Antibacterial activity against drug sensitive Staphylococcus aureus RN4220 assessed as reduction in bacterial growth by broth microdilution method; type: functional
In short: (§2)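 MICs were determined by standard twofold serial broth microdilution in lysogeny broth (LB) medium.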

[3] = test system: Bacillus subtilis; assay: Antibacterial activity against drug sensitive Bacillus subtilis 168 assessed as reduction in bacterial growth by broth microdilution method; type: functional; in short: as §2
[4] = test system: Escherichia coli; assay: Antibacterial activity against drug sensitive Escherichia coli DH5alpha assessed as reduction in bacterial growth by broth microdilution method; type: functional; in short: as §2
[5] = test system: Pseudomonas aeruginosa; assay: Antibacterial activity against drug sensitive Pseudomonas aeruginosa PAO1 assessed as reduction in bacterial growth by broth microdilution method; type: functional; in short: as §2
[6] = test system: Staphylococcus aureus; assay: Antibacterial activity against methicillin-resistant Staphylococcus aureus USA300 assessed as reduction in bacterial growth by broth microdilution method; type: functional
In short: (§3)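 Twofold serial dilution (microdilution) MIC in lysogeny broth (LB) medium against drug-resistant strains: MRSA USA300, vancomycin-resistant Enterococci, Klebsiella pneumoniae.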

[7] = test system: Enterococcus; assay: Antibacterial activity against vancomycin-resistant Enterococcus assessed as reduction in bacterial growth by broth microdilution method; type: functional; in short: as §3
[8] = test system: Klebsiella pneumoniae; assay: Antibacterial activity against drug-resistant Klebsiella pneumoniae assessed as reduction in bacterial growth by broth microdilution method; type: functional; in short: as §3
[9] = Cytotoxicity against human HEK293 cells assessed as inhibition of cell growth incubated for 24 hrs by MTT assay; type: toxicity, cell-based; in short: as §1
[10] = Cytotoxicity against human HK-2 cells assessed as inhibition of cell growth incubated for 24 hrs by MTT assay; type: toxicity, cell-based; in short: as §1
[11] = test system: Staphylococcus aureus; assay: Bactericidal activity against methicillin-resistant Staphylococcus aureus assessed as inhibition of bacterial growth at 2 times MIC incubated for 24 hrs by time kill assay; type: functional, organism-based
In short: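 Time-kill: MRSA grown 24 h at 37 °C, adjusted to ~2 × 10^6 CFU mL-1, exposed at 2× or 3× MIC with shaking at 37 °C. Aliquots taken at 0.5–13 h, serially diluted 10-fold in PBS, plated on Mueller–Hinton agar, counted after 24 h at 37 °C. Duplicate.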

[12] = test system: Staphylococcus aureus; assay: Antibacterial activity against methicillin-resistant Staphylococcus aureus infected in Kunming mouse corneal infection model assessed as reduction in viable bacterial count at 6 mg/ml, TOP administered 3 times daily for 1 week; type: functional, organism-based; settings: time 1.0 weeks
In short: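 Corneal infection model: male and female Kunming mice (~20 g) immunosuppressed with daily i.p. cyclophosphamide for 3 days. Anesthetized with i.p. avertin (400 mg kg-1), corneas abraded and given 20 μL MRSA (6 × 10^7 CFU mL-1). From 24 h post-infection, treated by topical smear three times daily for one week. Controls: 5% glucose and 5% vancomycin. Six mice per group. Corneal viable counts measured.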

SMILES | IC50 [1] | MIC [2] | MIC [3] | MIC [4] | MIC [5] | MIC [6] | MIC [7] | MIC [8] | IC50 at 24 h [9] | IC50 at 24 h [10] | Activity [11] | Activity [12]
O=c1[nH]cc(F)c(=O)[nH]1 [FLUOROURACIL] | 0.85 mg/L (≈ 6.53 µM) |  |  |  |  |  |  |  |  |  |  | 
CNc1nc2ccccc2nc1N |  | 128 mg/L (≈ 735 µM) | 64 mg/L (≈ 367 µM) | 128 mg/L (≈ 735 µM) | 128 mg/L (≈ 735 µM) | > 128 mg/L | > 128 mg/L | > 128 mg/L |  |  |  | 
Nc1nc2ccccc2nc1NCCCc1ccccc1 | 68.7 mg/L (≈ 247 µM) | 32 mg/L (≈ 115 µM) | 64 mg/L (≈ 230 µM) | 128 mg/L (≈ 460 µM) | > 128 mg/L | 128 mg/L (≈ 460 µM) | 128 mg/L (≈ 460 µM) | 128 mg/L (≈ 460 µM) | 126 mg/L (≈ 451 µM) | 141 mg/L (≈ 506 µM) |  | 
Nc1nc2ccccc2nc1NCc1ccc2ccccc2c1 | 69.7 mg/L (≈ 232 µM) | 32 mg/L (≈ 107 µM) | 32 mg/L (≈ 107 µM) | 64 mg/L (≈ 213 µM) | > 128 mg/L | 64 mg/L (≈ 213 µM) | > 128 mg/L | > 128 mg/L | 131 mg/L (≈ 435 µM) | 147 mg/L (≈ 488 µM) |  | 
COc1ccc(CCNc2nc3ccccc3nc2N)cc1 | 71.5 mg/L (≈ 243 µM) | 16 mg/L (≈ 54.4 µM) | 16 mg/L (≈ 54.4 µM) | 32 mg/L (≈ 109 µM) | 128 mg/L (≈ 435 µM) | 16 mg/L (≈ 54.4 µM) | > 128 mg/L | 64 mg/L (≈ 217 µM) | 129 mg/L (≈ 437 µM) | 139 mg/L (≈ 471 µM) |  | 
COc1cccc(CCNc2nc3ccccc3nc2N)c1 | 74.7 mg/L (≈ 254 µM) | 8 mg/L (≈ 27.2 µM) | 32 mg/L (≈ 109 µM) | 16 mg/L (≈ 54.4 µM) | 64 mg/L (≈ 217 µM) | 16 mg/L (≈ 54.4 µM) | 128 mg/L (≈ 435 µM) | 64 mg/L (≈ 217 µM) | 130 mg/L (≈ 443 µM) | 142 mg/L (≈ 483 µM) |  | 
Nc1nc2ccccc2nc1NCCc1ccccc1F |  | 64 mg/L (≈ 227 µM) | 128 mg/L (≈ 453 µM) | 128 mg/L (≈ 453 µM) | 128 mg/L (≈ 453 µM) | 128 mg/L (≈ 453 µM) | 128 mg/L (≈ 453 µM) | > 128 mg/L |  |  |  | 
CCn1cc(C(=O)O)c(=O)c2cc(F)c(N3CCNCC3)cc21 |  |  |  |  |  |  |  |  |  |  | Active | 
CCNc1nc2ccccc2nc1N |  | 128 mg/L (≈ 680 µM) | 128 mg/L (≈ 680 µM) | > 128 mg/L | 128 mg/L (≈ 680 µM) | > 128 mg/L | 128 mg/L (≈ 680 µM) | > 128 mg/L |  |  |  | 
Nc1nc2ccccc2nc1NCCc1ccc(F)cc1 |  | 64 mg/L (≈ 227 µM) | 64 mg/L (≈ 227 µM) | 128 mg/L (≈ 453 µM) | > 128 mg/L | > 128 mg/L | 128 mg/L (≈ 453 µM) | 128 mg/L (≈ 453 µM) |  |  |  | 
NC[C@H]1O[C@H](O[C@H]2[C@H](O)[C@@H](O[C@H]3O[C@H](CO)[C@@H](O)[C@H](N)[C@H]3O)[C@H](N)C[C@@H]2N)[C@H](O)[C@@H](O)[C@@H]1O [KANAMYCIN] |  | 1 mg/L (≈ 2.06 µM) | 0.5 mg/L (≈ 1.03 µM) | 1 mg/L (≈ 2.06 µM) | 4 mg/L (≈ 8.26 µM) | 1 mg/L (≈ 2.06 µM) | 8 mg/L (≈ 16.5 µM) | 4 mg/L (≈ 8.26 µM) |  |  |  | 
CN[C@H](CC(C)C)C(=O)N[C@H]1C(=O)N[C@@H](CC(N)=O)C(=O)N[C@H]2C(=O)N[C@H]3C(=O)N[C@H](C(=O)N[C@H](C(=O)O)c4cc(O)cc(O)c4-c4cc3ccc4O)[C@H](O)c3ccc(c(Cl)c3)Oc3cc2cc(c3O[C@@H]2O[C@H](CO)[C@@H](O)[C@H](O)[C@H]2O[C@H]2C[C@](C)(N)[C@H](O)[C@H](C)O2)Oc2ccc(cc2Cl)[C@H]1O |  |  |  |  |  |  |  |  |  |  |  | Active
Nc1nc2ccccc2nc1NCCc1ccccc1 | 72.3 mg/L (≈ 274 µM) | 32 mg/L (≈ 121 µM) | 64 mg/L (≈ 242 µM) | 128 mg/L (≈ 484 µM) | 128 mg/L (≈ 484 µM) | > 128 mg/L | > 128 mg/L | > 128 mg/L | 123 mg/L (≈ 467 µM) | 130 mg/L (≈ 493 µM) |  | 
Nc1nc2ccccc2nc1NCCC1=CCCCC1 |  | 64 mg/L (≈ 238 µM) | 128 mg/L (≈ 477 µM) | > 128 mg/L | > 128 mg/L | > 128 mg/L | > 128 mg/L | > 128 mg/L |  |  |  | 
Cc1ccc(CCNc2nc3ccccc3nc2N)cc1 | 70.9 mg/L (≈ 255 µM) | 16 mg/L (≈ 57.5 µM) | 32 mg/L (≈ 115 µM) | 32 mg/L (≈ 115 µM) | 64 mg/L (≈ 230 µM) | 32 mg/L (≈ 115 µM) | > 128 mg/L | 64 mg/L (≈ 230 µM) | 136 mg/L (≈ 487 µM) | 150 mg/L (≈ 538 µM) |  | 
Nc1nc2ccccc2nc1NCCc1ccc(Cl)c(Cl)c1 |  | > 128 mg/L | > 128 mg/L | > 128 mg/L | > 128 mg/L | > 128 mg/L | > 128 mg/L | > 128 mg/L |  |  |  | 
Nc1nc2ccccc2nc1NCCc1ccccc1Br |  | 128 mg/L (≈ 373 µM) | 64 mg/L (≈ 186 µM) | > 128 mg/L | 128 mg/L (≈ 373 µM) | 128 mg/L (≈ 373 µM) | 128 mg/L (≈ 373 µM) | 64 mg/L (≈ 186 µM) |  |  |  | 
Nc1nc2ccccc2nc1NCCc1ccc(Br)cc1 |  | 64 mg/L (≈ 186 µM) | 64 mg/L (≈ 186 µM) | 128 mg/L (≈ 373 µM) | 128 mg/L (≈ 373 µM) | > 128 mg/L | > 128 mg/L | > 128 mg/L |  |  |  | 
Nc1nc2ccccc2nc1NCCC1CCCCC1 |  | 128 mg/L (≈ 473 µM) | > 128 mg/L | > 128 mg/L | 128 mg/L (≈ 473 µM) | 128 mg/L (≈ 473 µM) | > 128 mg/L | > 128 mg/L |  |  |  | 

— ChEMBL document CHEMBL6177922, “Antibacterial activity of the structurally novel C-2 amine-substituted analogues based on quinoxaline” (RSC Med Chem, 2025)
